{"source": "ChEMBL document CHEMBL3861950", "about": "“Design, synthesis and evaluation of novel 19F magnetic resonance sensitive protein tyrosine phosphatase inhibitors” (Medchemcomm, 2016)", "key": {"[1]": {"molecular_target": "T1, Tyrosine-protein phosphatase non-receptor type 11 (Homo sapiens, UniProt Q06124)", "T1 sequence (Q06124 whole entry)": "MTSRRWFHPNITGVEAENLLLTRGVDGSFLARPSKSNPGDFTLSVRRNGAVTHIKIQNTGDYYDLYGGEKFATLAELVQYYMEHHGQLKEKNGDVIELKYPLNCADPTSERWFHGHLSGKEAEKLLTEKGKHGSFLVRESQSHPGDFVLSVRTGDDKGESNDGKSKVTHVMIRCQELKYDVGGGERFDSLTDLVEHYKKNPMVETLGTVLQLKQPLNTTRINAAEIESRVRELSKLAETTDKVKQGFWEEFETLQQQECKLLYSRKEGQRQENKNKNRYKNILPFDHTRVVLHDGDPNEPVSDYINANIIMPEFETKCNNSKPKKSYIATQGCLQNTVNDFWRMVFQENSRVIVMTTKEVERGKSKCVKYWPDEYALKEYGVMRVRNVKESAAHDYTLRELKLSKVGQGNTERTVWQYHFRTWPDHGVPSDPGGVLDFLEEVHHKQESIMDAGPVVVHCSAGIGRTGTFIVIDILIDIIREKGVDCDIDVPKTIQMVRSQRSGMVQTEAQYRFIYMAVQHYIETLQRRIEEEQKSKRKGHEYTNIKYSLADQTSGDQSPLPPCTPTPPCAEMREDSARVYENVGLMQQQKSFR", "assay": "Inhibition of recombinant SHP2 (unknown origin) using pNPP as substrate by spectrophotometric method", "in_short": "(§1)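 Recombinant PTP prepared in-house, assayed with pNPP substrate in 50 mM 3,3-dimethylglutarate buffer pH 7.0 containing 1 mM EDTA and 150 mM NaCl at 25 °C, in 96-well format. p-Nitrophenol product was quantified by absorbance at 405 nm. Non-enzymatic pNPP hydrolysis was corrected using a no-enzyme control.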"}, "[2]": {"molecular_target": "Tyrosine-protein phosphatase non-receptor type 13 (Homo sapiens, UniProt Q12923)", "sequence (Q12923 whole entry)": "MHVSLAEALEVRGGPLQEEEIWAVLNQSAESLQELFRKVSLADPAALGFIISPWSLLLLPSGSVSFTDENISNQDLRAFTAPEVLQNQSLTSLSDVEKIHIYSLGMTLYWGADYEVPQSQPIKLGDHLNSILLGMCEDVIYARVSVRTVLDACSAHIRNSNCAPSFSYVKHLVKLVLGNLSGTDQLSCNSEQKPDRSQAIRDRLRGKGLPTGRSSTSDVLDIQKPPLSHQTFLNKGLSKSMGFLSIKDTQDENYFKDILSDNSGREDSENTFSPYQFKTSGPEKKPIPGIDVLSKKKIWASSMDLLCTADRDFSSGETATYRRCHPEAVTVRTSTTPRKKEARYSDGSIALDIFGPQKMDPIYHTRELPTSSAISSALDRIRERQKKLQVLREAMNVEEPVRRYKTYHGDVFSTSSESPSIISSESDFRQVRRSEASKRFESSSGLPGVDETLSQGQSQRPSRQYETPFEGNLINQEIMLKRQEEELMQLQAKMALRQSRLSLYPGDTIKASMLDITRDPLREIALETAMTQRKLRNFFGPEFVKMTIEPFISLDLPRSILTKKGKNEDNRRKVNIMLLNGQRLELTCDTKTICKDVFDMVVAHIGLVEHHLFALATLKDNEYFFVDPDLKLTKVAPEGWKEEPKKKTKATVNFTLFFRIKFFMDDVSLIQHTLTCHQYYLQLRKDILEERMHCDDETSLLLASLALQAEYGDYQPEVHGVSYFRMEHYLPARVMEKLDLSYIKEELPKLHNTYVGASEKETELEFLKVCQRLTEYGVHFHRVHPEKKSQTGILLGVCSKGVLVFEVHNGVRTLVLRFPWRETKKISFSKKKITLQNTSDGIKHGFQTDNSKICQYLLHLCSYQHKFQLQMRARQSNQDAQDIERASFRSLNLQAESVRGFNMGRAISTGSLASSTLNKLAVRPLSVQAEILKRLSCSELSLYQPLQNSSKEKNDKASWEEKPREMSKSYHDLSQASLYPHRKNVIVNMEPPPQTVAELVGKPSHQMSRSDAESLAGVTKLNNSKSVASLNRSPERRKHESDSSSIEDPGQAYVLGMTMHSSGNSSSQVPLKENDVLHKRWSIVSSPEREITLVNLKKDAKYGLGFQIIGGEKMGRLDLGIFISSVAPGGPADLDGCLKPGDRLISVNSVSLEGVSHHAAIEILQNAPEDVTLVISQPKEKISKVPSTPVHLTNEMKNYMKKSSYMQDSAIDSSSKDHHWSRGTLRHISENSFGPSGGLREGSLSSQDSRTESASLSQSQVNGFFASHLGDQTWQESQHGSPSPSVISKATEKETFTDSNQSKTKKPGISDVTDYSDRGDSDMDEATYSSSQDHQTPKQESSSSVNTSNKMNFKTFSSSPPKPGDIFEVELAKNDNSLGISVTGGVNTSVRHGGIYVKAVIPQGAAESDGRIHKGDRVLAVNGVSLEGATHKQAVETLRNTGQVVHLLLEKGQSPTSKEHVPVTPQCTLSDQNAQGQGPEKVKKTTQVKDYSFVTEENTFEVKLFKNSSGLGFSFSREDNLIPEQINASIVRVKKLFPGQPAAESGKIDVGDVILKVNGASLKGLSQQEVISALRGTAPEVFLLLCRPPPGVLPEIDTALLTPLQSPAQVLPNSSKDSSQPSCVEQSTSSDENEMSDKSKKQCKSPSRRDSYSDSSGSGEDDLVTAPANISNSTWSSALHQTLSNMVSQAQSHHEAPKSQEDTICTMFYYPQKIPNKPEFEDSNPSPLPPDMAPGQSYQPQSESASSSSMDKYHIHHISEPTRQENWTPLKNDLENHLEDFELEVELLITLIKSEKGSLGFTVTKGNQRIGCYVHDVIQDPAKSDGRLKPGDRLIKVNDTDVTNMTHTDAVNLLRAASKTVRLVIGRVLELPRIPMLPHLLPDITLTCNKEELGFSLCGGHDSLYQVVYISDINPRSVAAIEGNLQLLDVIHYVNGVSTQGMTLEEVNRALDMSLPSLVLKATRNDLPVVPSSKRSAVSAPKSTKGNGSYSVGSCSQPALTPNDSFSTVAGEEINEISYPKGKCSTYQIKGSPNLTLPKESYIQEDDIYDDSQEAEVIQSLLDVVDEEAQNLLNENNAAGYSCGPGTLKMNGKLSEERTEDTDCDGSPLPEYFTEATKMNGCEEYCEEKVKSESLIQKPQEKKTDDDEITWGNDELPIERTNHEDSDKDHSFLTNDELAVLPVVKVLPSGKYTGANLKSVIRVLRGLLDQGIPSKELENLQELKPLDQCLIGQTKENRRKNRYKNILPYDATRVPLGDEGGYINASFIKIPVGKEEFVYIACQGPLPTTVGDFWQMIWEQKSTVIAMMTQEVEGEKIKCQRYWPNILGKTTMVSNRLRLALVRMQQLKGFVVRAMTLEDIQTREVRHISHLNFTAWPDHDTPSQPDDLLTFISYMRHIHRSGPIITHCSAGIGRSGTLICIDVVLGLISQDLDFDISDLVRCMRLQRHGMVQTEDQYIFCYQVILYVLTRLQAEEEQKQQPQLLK", "assay": "Inhibition of recombinant FAP1 (unknown origin) using pNPP as substrate by spectrophotometric method", "in_short": "as §1"}, "[3]": {"assay": "Selectivity ratio of IC50 for recombinant PTP1B (unknown origin) to IC50 for recombinant Mycobacterium tuberculosis PTPB"}, "[4]": {"assay": "Selectivity ratio of IC50 for recombinant LYP (unknown origin) to IC50 for recombinant Mycobacterium tuberculosis PTPB"}, "[5]": {"assay": "Selectivity ratio of IC50 for recombinant FAP1 (unknown origin) to IC50 for recombinant Mycobacterium tuberculosis PTPB"}, "[6]": {"assay": "Selectivity ratio of IC50 for recombinant SHP2 (unknown origin) to IC50 for recombinant Mycobacterium tuberculosis PTPB"}, "[7]": {"assay": "Inhibition of recombinant Mycobacterium tuberculosis PTPB using pNPP as substrate by spectrophotometric method", "in_short": "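Recombinant enzyme made in-house. Substrate pNPP in 50 mM 3,3-dimethylglutarate buffer, pH 7.0, with 1 mM EDTA and 150 mM NaCl, at 25 °C, screened in 96-well format. p-Nitrophenol product read at 405 nm. Non-enzymatic pNPP hydrolysis was corrected using a control without enzyme.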"}, "[8]": {"assay": "Selectivity ratio of IC50 for recombinant CD45 (unknown origin) to IC50 for recombinant Mycobacterium tuberculosis PTPB"}, "[9]": {"molecular_target": "T2, Receptor-type tyrosine-protein phosphatase C (Homo sapiens, UniProt P08575)", "T2 sequence (P08575 whole entry)": "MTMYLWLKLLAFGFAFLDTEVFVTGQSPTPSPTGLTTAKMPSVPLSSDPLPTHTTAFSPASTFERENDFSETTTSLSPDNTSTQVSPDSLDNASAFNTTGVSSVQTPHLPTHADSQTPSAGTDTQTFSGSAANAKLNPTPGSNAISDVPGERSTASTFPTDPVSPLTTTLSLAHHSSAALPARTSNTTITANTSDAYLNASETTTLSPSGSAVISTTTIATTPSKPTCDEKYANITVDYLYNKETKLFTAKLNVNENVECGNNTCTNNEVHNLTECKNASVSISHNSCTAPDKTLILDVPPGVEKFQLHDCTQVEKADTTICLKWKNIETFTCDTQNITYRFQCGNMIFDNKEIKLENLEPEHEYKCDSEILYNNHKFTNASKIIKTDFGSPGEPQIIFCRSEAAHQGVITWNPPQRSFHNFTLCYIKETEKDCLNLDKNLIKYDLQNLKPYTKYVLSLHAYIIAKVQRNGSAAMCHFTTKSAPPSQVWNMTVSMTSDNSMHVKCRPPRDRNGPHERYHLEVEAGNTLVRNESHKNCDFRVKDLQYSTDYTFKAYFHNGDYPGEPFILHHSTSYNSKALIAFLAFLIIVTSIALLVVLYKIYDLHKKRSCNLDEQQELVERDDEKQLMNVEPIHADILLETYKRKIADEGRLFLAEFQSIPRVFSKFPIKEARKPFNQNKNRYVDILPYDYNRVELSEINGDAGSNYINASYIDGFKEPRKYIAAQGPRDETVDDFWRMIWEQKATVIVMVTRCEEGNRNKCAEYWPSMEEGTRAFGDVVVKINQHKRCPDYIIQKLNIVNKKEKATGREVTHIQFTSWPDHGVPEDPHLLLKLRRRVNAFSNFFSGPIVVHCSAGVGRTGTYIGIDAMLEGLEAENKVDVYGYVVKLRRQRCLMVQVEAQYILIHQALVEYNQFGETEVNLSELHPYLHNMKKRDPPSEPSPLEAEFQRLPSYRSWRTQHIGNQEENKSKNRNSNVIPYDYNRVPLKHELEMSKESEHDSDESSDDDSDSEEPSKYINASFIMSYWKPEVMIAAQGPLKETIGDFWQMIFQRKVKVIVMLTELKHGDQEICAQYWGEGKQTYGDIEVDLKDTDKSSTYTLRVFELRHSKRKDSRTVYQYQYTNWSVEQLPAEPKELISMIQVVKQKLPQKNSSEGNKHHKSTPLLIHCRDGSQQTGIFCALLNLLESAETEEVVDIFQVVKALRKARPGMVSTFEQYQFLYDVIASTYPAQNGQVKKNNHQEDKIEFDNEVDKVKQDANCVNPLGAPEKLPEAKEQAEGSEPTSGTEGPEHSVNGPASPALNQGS", "assay": "Inhibition of recombinant CD45 (unknown origin) using pNPP as substrate by spectrophotometric method", "in_short": "as §1"}}, "note": "pIC50: −log10 of the molar value.", "data": [{"smiles": "Cc1ccc(S(=O)(=O)NNC(=O)COc2ccc3cc(C(O)(C(F)(F)F)C(F)(F)F)c(O)cc3c2)cc1", "values": [{"measurement": "pIC50", "setting": "[1]", "value": 4.69}, {"measurement": "pIC50", "setting": "[2]", "value": 4.83}, {"measurement": "Ratio IC50", "setting": "[3]", "value": "> 7"}, {"measurement": "Ratio IC50", "setting": "[4]", "value": "> 7"}, {"measurement": "Ratio IC50", "setting": "[5]", "value": "> 7"}, {"measurement": "Ratio IC50", "setting": "[6]", "value": "> 7"}, {"measurement": "pIC50", "setting": "[7]", "value": 5.64}, {"measurement": "Ratio IC50", "setting": "[8]", "value": "> 7"}, {"measurement": "pIC50", "setting": "[9]", "value": 4.79}]}]}
